TRPC4 inh: inhibitors of mouse TRPC4 channel. 0.39% of 300,000 active. B-score at 10 µM. HEK293 TRPC4beta/mu-opioid, DAMGO-evoked Fluo4 calcium flux; stronger effect = lower value;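 active means B-score over 3 SD under the library average, no early fluorescence shift, positive overall ratio signal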
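Material: HEK293 cells with stable TRPC4beta plus mu-opioid receptor expression; probe or stimulus: DAMGO in two steps, submaximal then maximal; technique: Fluo4 calcium fluorescence by kinetic imaging, 5 s 1 Hz baseline; measure: integrated fluorescence ratio relative to baseline, converted to per-well B score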
TRPC4 PAM: TRPC4 (mouse) allosteric potentiation; HEK293 TRPC4beta/mu-opioid, DAMGO EC20, Fluo-4 Ca2+ flux; stronger effect = higher value; B-score at 10 µM; 0.42% of 310,000 active; Q9QUQ5; AID 2227;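 active means B-score of calcium response area above 5 SD of library B-scores, with initial fluorescence ratio within 5 SD of library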;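 further: B-score of integrated fluorescence ratio over time as area under calcium response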
TRPC4 act: TRPC4 (mouse) channel activation | HEK293 TRPC4beta/mu-opioid, Fluo4 calcium fluorescence; stronger effect = higher value | B-score at 10 µM | 0.49% of 310,000 active | AID 2237;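 active means B-score above 5 SD of library B-scores, and initial fluorescence ratio not above library mean plus 5 SD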;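 further: positive B-score marks a calcium rise read as TRPC4 activation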
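System – HEK293 cells stably co-expressing mouse TRPC4beta and mu-opioid receptor · Signal – Fluo4 calcium-sensitive dye fluorescence, kinetic, 1 Hz baseline · Benchmarks – buffer (low) and maximal DAMGO (high) · Read-out – B score of integrated fluorescence ratio per well · Incubation – dye loading 45 min room temperature, 110 s kinetic read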
TRPC6 inh: blocks the mouse TRPC6 cation channel; HEK293-TRPC6, membrane potential dye, ACh-evoked depolarization; stronger effect = lower value; Q61143; 1.1% of 310,000 active; B-score at 10 µM;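 active means B-score under library mean minus 3 SD, initial fluorescence not abnormally high, positive integrated signal ratio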;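 further: B-score derived from integrated fluorescence ratio over the kinetic read; more negative B-score means stronger inhibition of depolarization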
TRPC6 activator: mouse TRPC6 channel activation. Q61143. HEK293-TRPC6 membrane potential dye fluorescence; stronger effect = higher value. B-score at 10 µM. 0.13% of 310,000 active;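 active means B-score of the integrated fluorescence ratio above library mean plus 3 SD, and starting fluorescence ratio within library mean plus 5 SD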;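 further: higher score means more depolarization so channel activation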
TRPC4 sel inh 2: second selectivity test of TRPC6 inhibitors: effect on mouse TRPC4; HEK293 TRPC4/MOR, membrane potential dye fluorescence; channel activated by saturating DAMGO dose; 42% of 920 active; inhibition, % at 10 µM; AID 2776; shares compounds with TRPC6 inh;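 active means compounds whose fluorescence signal differed from control wells by over 3 SD, either direction, in both duplicate plates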
TRPC4 spec: selectivity of TRPC6 inhibitors: effect on mouse TRPC4; HEK293 TRPC4/mu-opioid, membrane potential fluorescence; activity change, negative = inhibition, % at 10 µM; 61% of 920 active; shares compounds with TRPC6 inh;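 active means rise or fall in signal beyond 3 SD of buffer-only wells in both replicate plates, either sign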;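 further: integrated kinetic ratio of fluorescence range over baseline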
HEK293 MPD ctr 2-1: second counter-screen for TRPC6 inhibitors: parental HEK293 cells; 31% of 920 active; signal change vs control, % at 10 µM; parental HEK293 membrane potential dye fluorescence; maximal acetylcholine challenge after compound addition; shares compounds with TRPC6 inh;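 active means membrane potential signal moving either way by over 3 SD of the maximum-effect control, in both duplicate plates, meaning non-specific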
HEK293 MPD ctr-1: checks TRPC6 inhibitor effects in parental HEK293 cells | shares compounds with TRPC6 inh | parental HEK293 membrane potential dye fluorescence | membrane potential signal change, % at 10 µM | 60% of 920 active;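 active means membrane potential signal shifting up or down by more than 3 SD of buffer-only wells, on both duplicate plates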
HEK293 MPD ctr-2: checks TRPC6 modulator effects in parental HEK293 cells. AID 488924. shares compounds with TRPC6 inh. membrane potential dye fluorescence. 51% of 2,400 active. membrane potential signal change, % at 10 µM;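 active means membrane potential signal moves up or down beyond 5 SD from buffer-only wells, on both duplicate plates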
HEK293 MPD ctr 2-2: second check of TRPC6 modulator effects in parental HEK293 cells. membrane potential dye fluorescence; after compound, maximal acetylcholine stimulation. AID 488926. shares compounds with TRPC6 inh. inhibition, % at 10 µM. 14% of 2,400 active;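 active means membrane potential signal drops by more than 5 SD from the mean control signal, in both duplicate plates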;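 further: plate controls were acetylcholine ECmax control wells for no effect and buffer only wells for full effect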
TRPC4 ctr mod: mouse TRPC4 off-target activity of TRPC6 modulators | AID 488927 | percent change from control (negative = decrease, positive = increase), % at 10 µM | shares compounds with TRPC6 inh | 69% of 2,400 active | HEK293 TRPC4/mu-opioid, membrane potential fluorescence;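 active means membrane potential signal moved up or down beyond 5 SD of buffer control wells, in both duplicate plates, actives on both sides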;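 further: plate controls were assay buffer wells for no effect and DAMGO maximal-effect wells for full effect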
TRPC4 ctr inh 2: second selectivity test of TRPC6 modulators against mouse TRPC4; 55% of 2,400 active; AID 488928; HEK293 TRPC4/mu-opioid, membrane potential dye fluorescence; stimulated with maximal-effect DAMGO; inhibition, % at 10 µM; shares compounds with TRPC6 inh;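 active means drop in membrane potential signal beyond 5 SD of the control wells in both duplicate plates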;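 further: TRPC4 counter screen for TRPC6 hits run under conditions tuned for TRPC6 not TRPC4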
TRPC6 inh conf: confirmation of mouse TRPC6 inhibitors; 43% of 3,300 active; shares compounds with TRPC6 inh; inhibition, % at 10 µM; HEK293-TRPC6, membrane potential dye, ACh-evoked depolarization; AID 488960;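 active means fluorescence ratio falls more than 5 SD below the full-stimulation control mean, in both duplicate runs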;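 further: integrated fluorescence ratio of peak minus minimum over baseline after agonist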
TRPC6 act confirm: confirmation of mouse TRPC6 activators; shares compounds with TRPC6 inh; HEK293-TRPC6 membrane potential dye fluorescence, FDSS; activation, % at 10 µM; 11% of 2,800 active; AID 488961;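 active means ratio signal rise beyond 5 SD above unstimulated control wells' mean, seen in both duplicate runs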;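 further: plate controls were buffer EC0 wells for no effect and acetylcholine ECmax response for full effect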
The depositor's hits bear a star; i = inactive; nt = no result shown. Sampled rows, rich in hits. Any-hit rate of the full collection: about 2.3%.

SMILES	TRPC4 inh	TRPC4 PAM	TRPC4 act	TRPC6 inh	TRPC6 activator	TRPC4 sel inh 2	TRPC4 spec	HEK293 MPD ctr 2-1	HEK293 MPD ctr-1	TRPC6 inh conf	TRPC6 act confirm	others
CC1CCN(S(=O)(=O)c2ccc3c(ccn3CCC(=O)N3CCCCC3)c2)CC1	i	i	i	-6.2*	i	nt	nt	nt	nt	78%*	nt	HEK293 MPD ctr-2=i;HEK293 MPD ctr 2-2=i;TRPC4 ctr mod=9.5%*;TRPC4 ctr inh 2=i
CCOC(=O)c1c(NC(C)=O)sc2c1CCN(Cc1ccccc1)C2	i	i	i	-5.3*	i	nt	nt	nt	nt	i	i	HEK293 MPD ctr-2=-198%*;HEK293 MPD ctr 2-2=i;TRPC4 ctr mod=-34%*;TRPC4 ctr inh 2=39%*
COc1ccc(S(=O)(=O)NCCC(C)C)cc1C	i	i	i	i	i	nt	nt	nt	nt	nt	nt
Cn1c(-c2ccc(F)cc2)cnc1NCc1cc2c(cc1[N+](=O)[O-])OCO2	i	i	i	-6.2*	i	nt	nt	nt	nt	72%*	i	HEK293 MPD ctr-2=i;HEK293 MPD ctr 2-2=i;TRPC4 ctr mod=-16%*;TRPC4 ctr inh 2=76%*
Cc1ccccc1C(=O)N1CCN(c2ccc([N+](=O)[O-])c(N3CCOCC3)c2)CC1	i	i	i	-5.4*	i	nt	nt	nt	nt	i	i	HEK293 MPD ctr-2=i;HEK293 MPD ctr 2-2=i;TRPC4 ctr mod=i;TRPC4 ctr inh 2=i
O=C1/C(=C/c2cccs2)CCC/C1=C\c1cccs1	i	i	i	i	i	nt	nt	nt	nt	nt	nt
CN(C)CCCNc1ccc(S(N)(=O)=O)cc1[N+](=O)[O-]	i	i	i	i	i	nt	nt	nt	nt	nt	nt
CC1=C(C(=O)OCCCBr)C(c2ccc3c(c2)OCO3)NC(=O)N1 (stereo not given)	i	i	i	i	i	nt	nt	nt	nt	nt	nt
Cc1[nH]c2c(C)cccc2c1CCNS(=O)(=O)c1cccc([N+](=O)[O-])c1	i	i	i	-8.7*	i	nt	nt	nt	nt	i	i	HEK293 MPD ctr-2=-100%*;HEK293 MPD ctr 2-2=i;TRPC4 ctr mod=-26%*;TRPC4 ctr inh 2=32%*
c1ccc(-c2csc(Nc3cccnc3)n2)nc1	nt	i	i	-6*	i	nt	nt	nt	nt	i	i	HEK293 MPD ctr-2=-84%*;HEK293 MPD ctr 2-2=i;TRPC4 ctr mod=-18%*;TRPC4 ctr inh 2=i
COc1ccccc1CNC(=O)c1ccccc1NC(=O)C1=C(C)OCCS1	i	i	i	i	i	nt	nt	nt	nt	nt	nt
COc1ccc(NC(=O)c2c(N)no[n+]2[O-])cc1	i	i	i	i	i	nt	nt	nt	nt	nt	nt
COc1ccc(Nc2c3c(nc4ccccc24)CCCC3)cc1OC	i	i	i	-6*	i	nt	nt	nt	nt	i	i	HEK293 MPD ctr-2=i;HEK293 MPD ctr 2-2=i;TRPC4 ctr mod=i;TRPC4 ctr inh 2=44%*

High-throughput results as filed in PubChem BioAssay.
